DENV2 CPE rescue – protects cells from dengue virus 2 cytopathic effect; DENV2-infected cells, cytopathic effect rescue, plate reader; CPE inhibition, % at 9.99 µM; 1.7% of 350,000 active; in the data active means CPE inhibition above about 20%, passing the limit was not always enough; tested in BHK-21 cells;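 further: 0% = median of neutral control wells and 100% = median of positive control wells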
S100A4 MyoIIA – S100A4-myosin IIA interaction inhibition; P26447; S100A4/TAMRA-MyoIIA peptide fluorescence polarization; inhibition, % at 10.7 µM; 0.14% of 360,000 active;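 active means mean inhibition of at least 70% across replicates, with every replicate also reaching that level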
Target sequence (P26447 whole entry, looked up): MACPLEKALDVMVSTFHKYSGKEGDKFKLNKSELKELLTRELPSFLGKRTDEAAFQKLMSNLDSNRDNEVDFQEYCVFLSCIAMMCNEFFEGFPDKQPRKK
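Test system: S100A4 monomer protein; Medium: HEPES pH 7.2 with CaCl2, KCl, NaCl, DTT, Triton; Probe or stimulus: TAMRA-labelled myosin IIA heavy-chain peptide probe, 5 nM; Doses: one dose per compound; Times: polarization read 5 min after assay mix addition, stable 5–60 min; Benchmarks: neutral control DMSO, positive control TFP.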
SIRT5 block – blocks human SIRT5 desuccinylation of peptide; AID 652115; inhibition, % at 15 µM; Purified SirT5, succinyl-peptide AMC, trypsin-coupled fluorescence; 1.1% of 330,000 active; in the data active means inhibition above about 15%
Target sequence (Q9NXA8 whole entry, looked up): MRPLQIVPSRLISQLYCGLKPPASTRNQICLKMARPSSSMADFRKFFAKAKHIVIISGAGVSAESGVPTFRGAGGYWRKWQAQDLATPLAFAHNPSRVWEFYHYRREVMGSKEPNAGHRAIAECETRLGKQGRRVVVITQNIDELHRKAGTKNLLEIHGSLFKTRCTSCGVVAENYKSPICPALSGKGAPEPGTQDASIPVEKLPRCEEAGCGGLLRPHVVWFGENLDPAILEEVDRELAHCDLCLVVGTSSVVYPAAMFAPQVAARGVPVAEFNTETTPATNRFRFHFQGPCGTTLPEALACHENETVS
CaV13 ICDI inh – Disruptors of the CACNA1D IQ motif to Ca2+-dependent inactivation inhibitor domain association, primary screening, Förster resonance energy transfer in intact living …; HEK cells, CFP/YFP FRET ICDI-IQ, plate reader, 10 min; percent FRET-ratio fall versus neutral wells; inhibition, % at 12.3 µM; 0.098% of 340,000 active;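 active means mean replicate inhibition of at least 30% and at least 1% of replicates passing that level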;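 further: 0% = median of the neutral control wells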
AF4-AF9 inh – MLL-AF4/AF9 protein interaction inhibition. inhibition, % at 10 µM. AlphaScreen, biotin-AF4 peptide binding to FLAG-AF9. 0.47% of 350,000 active. AID 651704;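 active means every replicate reaching a set inhibition limit, whatever the replicate mean, cut at about 25% in these data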;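 further: 0% = plate neutral control median and 100% = total signal loss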
An asterisk follows results filed as active; . = no result given. Shown are actives, neighbours in structure and some others; about 2.7% of the full set was active somewhere.

SMILES | DENV2 CPE rescue | S100A4 MyoIIA | SIRT5 block | CaV13 ICDI inh | AF4-AF9 inh
N/C(=N\OC(=O)c1cccs1)c1cccc([N+](=O)[O-])c1 | -2 | -5 | 35* | -4 | 1
CC(C)CC#Cc1ccc2c(c1)O[C@@H](CN(C)Cc1cccc(F)c1)[C@H](C)CN([C@H](C)CO)S2(=O)=O | -31 | 5 | 16* | . | 3
COc1ccc(Nc2nc3ccc(OC)cc3s2)cc1 | 2 | -2 | 16* | -7 | 8
COc1ccc(CN(C)C[C@@H]2OCCCC[C@H](C)Oc3ccc(NC(=O)CCCN(C)C)cc3C(=O)N([C@@H](C)CO)C[C@H]2C)cc1 | -7 | 24 | -7 | . | 0
Cc1ccc(NC(=O)Cn2nnc(C(=O)Nc3ccc(F)c(Cl)c3)c2N)cc1 | -1 | 2 | -1 | -4 | -10
CN1C(=O)c2cc(NS(C)(=O)=O)ccc2OC[C@H]2O[C@H](CC(=O)NC3CCCCC3)CC[C@@H]21 | 4 | 1 | -5 | . | -3
CCCNC(=O)[C@H]1[C@H](CO)[C@H]2Cn3c(ccc(-c4ccccc4)c3=O)[C@@H]1N2C(=O)CC1CC1 | -8 | 16 | -25 | . | 3
CN(C)CC(=O)N1[C@H](C#N)[C@H](c2ccc(-c3ccc(C(=O)N(C)C)cc3)cc2)[C@H]1CO | 37* | -2 | 1 | . | 0
CCO/C=C1/C(=O)N(CC)c2ccccc21 | . | . | . | -5 | .
CN(c1cccc(NC(=O)c2ccc(C(C)(C)C)cc2)c1)S(C)(=O)=O | 21* | -8 | -5 | 4 | 1
Cc1cc(NC(=O)CSCC(=O)Nc2nc3ccccc3s2)no1 | 45* | 3 | -2 | -5 | -1
Cc1cc(/C=N/NC(N)=S)c(C)n1-c1ccc(Cl)c(Cl)c1 | 0 | -4 | -3 | -18 | 4
Cc1noc(C)c1S(=O)(=O)Nc1ccc2c(c1)C(=O)N([C@@H](C)CO)C[C@H](C)[C@H](CN(C)Cc1ccc3c(c1)OCO3)OCCCC[C@H](C)O2 | 46* | 26 | 2 | . | 6
CC1CCC(C(C)C)C(OC(=O)Cn2c(-c3ccc(F)cc3)[n+](C)c3ccccc32)C1 (configuration not stated) | -9 | 3 | 1 | -3 | -66
O=C(C[C@@H]1C[C@H]2c3cc(NS(=O)(=O)c4ccc(F)cc4)ccc3O[C@H]2[C@@H](CO)O1)NCc1ccc(-c2ccccc2)cc1 | 2 | -7 | 16* | . | 0
COc1ccc(/C=C2\SC(=S)N(C(Cc3ccccc3)C(=O)O)C2=O)cc1 (configuration not stated) | -8 | 3 | 4 | 9 | -3
CCCN(C)C[C@@H]1Oc2ncc(C#Cc3ccc(F)cc3)cc2C(=O)N([C@H](C)CO)C[C@@H]1C | 4 | -4 | 1 | . | 10
COc1cccc(N=Nc2ccc3ccccc3c2O)c1 | 14 | 122* | -1 | -4 | 1
N#C[C@@H]1[C@H](c2ccccc2C2=CCCC2)[C@H](CO)N1C(=O)C1CCC1 | -6 | 5 | 2 | . | -1
C[C@@H]1CN([C@@H](C)CO)S(=O)(=O)c2ccc(-c3ccc(C(=O)N(C)C)cc3)cc2O[C@H]1CN(C)Cc1ccc2c(c1)OCO2 | -9 | 3 | 14 | . | 1
O=C(Nc1ccccc1)N[C@@H]1CC[C@H](CCNS(=O)(=O)c2ccccc2F)O[C@H]1CO | 2 | 4 | -1 | . | -1
Cc1cn([C@H]2C[C@H](O)[C@@H](CNCc3ccc(C#CCCO)cc3)O2)c(=O)[nH]c1=O | -4 | 2 | . | -6 | -2
O=C(C[C@H]1CC[C@@H]2[C@H](COC[C@H](O)CN2Cc2ccncc2)O1)NCc1ccncc1 | -11 | -10 | 9 | . | -4

Compound activity from PubChem.
